Hits are enriched below; roughly 3% of the tested compounds scored in any of these assays.
sdo1 growth: growth rescue of sdo1-depleted yeast, primary screen, S. cerevisiae, bone marrow failure model. S. cerevisiae sdo1-depleted JHY4D growth rescue, OD600 30 h; hits give high values; pdr5 snq2 efflux-pump mutant strain. AID 817, 2007. hit rate 0.21% among 140,000. z-score at 10 µM;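 active = z-score above 3 at both the 24 hr and the 30 hr optical density reads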;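 note: z-score against mean and SD of all compound wells on the same plate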
sEH activator: soluble epoxide hydrolase activators, primary screen, biochemical, human sEH | Bifunctional epoxide hydrolase 2 (Homo sapiens), P34913 | purified human sEH enzymatic activity, activator screen | activation, % at 2 µM | hit rate 0.04% among 91,000; in the data active = activation above about 37%
Target sequence (P34913 whole entry, looked up): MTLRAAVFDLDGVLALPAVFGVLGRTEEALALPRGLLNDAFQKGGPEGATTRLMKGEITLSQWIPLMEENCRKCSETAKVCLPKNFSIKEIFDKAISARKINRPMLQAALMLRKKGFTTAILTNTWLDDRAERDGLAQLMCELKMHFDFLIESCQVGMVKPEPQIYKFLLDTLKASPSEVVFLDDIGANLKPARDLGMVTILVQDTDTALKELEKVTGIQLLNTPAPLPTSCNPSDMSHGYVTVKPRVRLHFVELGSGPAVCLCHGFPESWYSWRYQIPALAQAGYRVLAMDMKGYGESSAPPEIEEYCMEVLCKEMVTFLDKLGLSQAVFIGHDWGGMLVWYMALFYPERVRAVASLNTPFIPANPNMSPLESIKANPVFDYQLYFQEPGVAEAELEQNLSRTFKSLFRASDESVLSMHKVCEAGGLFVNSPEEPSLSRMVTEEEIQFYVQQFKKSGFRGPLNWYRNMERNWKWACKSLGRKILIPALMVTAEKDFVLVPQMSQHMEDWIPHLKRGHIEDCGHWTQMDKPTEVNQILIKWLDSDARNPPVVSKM
BB579 growth dn: growth inhibitors of yeast BB579 in restrictive medium, primary screen, yeast lifespan-shortening project, S. cerevisiae. OD615, 48 h. inhibition, % at 10 µM. hit rate 0.51% among 140,000. AID 804, 2007;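 active = inhibition above a set limit, 3 SD over the mean compound inhibition, cut at about 44% in these data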
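Assay system: S. cerevisiae DeaD strain BB579 yeast. Medium: CSMM-D restrictive synthetic medium containing dextrose (glucose). Times: 4 h cell preincubation, 48 h compound exposure, 30 °C humidified. Signal: OD615 turbidity measurement. Benchmarks: positive control amphotericin B 10 µg/mL.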
Yeast lifespan up: compounds extending yeast replicative lifespan, primary screen, S. cerevisiae, OD615; inhibition of the nicotinamide effect, % at 10 µM; AID 775, 2007; S. cerevisiae growth with nicotinamide; deaD strain in restrictive glucose medium; hit rate 0.68% among 130,000;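 active = inhibition above a set limit, placed 3 SD over the median of all compounds, cut at about 26% in these data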;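 note: 0% = nicotinamide-treated wells and 100% = cells grown without nicotinamide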
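Measured by: optical density (absorbance) at 615 nm; System: modified budding yeast, DeaD strain; Medium: restrictive CSMM-D dextrose medium; Timing: 4 h preincubation then 48 h treatment at 30 °C.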
sEH inh: soluble epoxide hydrolase inhibitors, primary screen, biochemical, human sEH; inhibition, % at 2 µM; recombinant human sEH enzymatic activity assay; Bifunctional epoxide hydrolase 2 (Homo sapiens), P34913; hit rate 0.34% among 91,000; in the data active = inhibition above about 80%
Measles CPE: compounds protecting cells from measles virus cytopathic effect, primary screen, measles RdRp inhibitor project, single point, MLSMR library, absorbance. Measles virus-infected cells, CPE protection. protection (pct of control), % at 4 µM. hit rate 1.5% among 140,000. AID 841, 2007; in the data active = protection mostly above about 24%, no sharp cut-off; inactive = mostly below about 26%
* = called active by the depositor.

COc1ccc(S(=O)(=O)NCC(c2cccnc2)N2CCN(c3ccccc3OC)CC2)cc1C (stereo not drawn) was read as sdo1 growth -0.42, sEH activator 10, BB579 growth dn -28, Yeast lifespan up -17, sEH inh -10 and Measles CPE 5.
CCOc1ccc(/C(O)=C2/C(=O)C(=O)N(CC3CCCO3)C2c2ccco2)cc1 (stereo not drawn) was read as sdo1 growth 0.91, sEH activator 4, BB579 growth dn -19, sEH inh -5 and Measles CPE 26.
For Cc1ccc(C(=O)CC(=O)COc2ccc(Cl)cc2)cc1 the results were sdo1 growth 0.52, BB579 growth dn -3, Yeast lifespan up 10 and Measles CPE 18.
C/C(=N\NC(=O)c1ccccc1[N+](=O)[O-])c1c(O)cc(C)oc1=O was read as sdo1 growth -0.55, BB579 growth dn -9, Yeast lifespan up 33* and Measles CPE 19.
For Cc1c(N=Cc2cc(Br)cc(Br)c2O)cccc1C(=O)O the results were sdo1 growth -0.64, BB579 growth dn 98*, Yeast lifespan up -13 and Measles CPE 3.
For O=C(N/N=C\c1cccc([N+](=O)[O-])c1O)C1COc2ccccc2O1 (stereo not drawn) the results were sdo1 growth 1.2, BB579 growth dn 64*, Yeast lifespan up -6 and Measles CPE 14.
Screening Cc1nn(CCC(=O)NNC(=S)NCC(C)C)c(C)c1Br returned sdo1 growth 0.66, sEH activator 5, BB579 growth dn -11, Yeast lifespan up -3, sEH inh -3 and Measles CPE 33*.
`Cc1ccc(S(=O)(=O)CNC(=S)c2cccc(Cl)c2)cc1` gave sdo1 growth -0.95, BB579 growth dn 11, Yeast lifespan up -6 and Measles CPE 43*.
`O=C1Cc2ccccc2C(=O)N1Cc1ccccc1` gave sdo1 growth -0.46, sEH activator 17, BB579 growth dn 8, Yeast lifespan up 0, sEH inh -19 and Measles CPE 2.
Screening FC(F)(F)c1cccc(Oc2ccc3c(C(F)(F)F)cc(C(F)(F)F)nc3n2)c1 returned sdo1 growth 0.86, sEH activator 9, BB579 growth dn -10, Yeast lifespan up -2, sEH inh -6 and Measles CPE 9.
For COCCCN1C(=O)C(=O)/C(=C(/O)c2ccc(C)cc2)C1c1ccccc1 (stereo not drawn) the results were sdo1 growth 0.66, sEH activator 1, BB579 growth dn -31, Yeast lifespan up 0, sEH inh -3 and Measles CPE 8.
CC(=O)C1=C(O)C(=O)N(Cc2ccco2)C1c1ccccc1 (stereo not drawn) was read as sdo1 growth 0.67, BB579 growth dn -30, Yeast lifespan up -3 and Measles CPE 34*.
Cc1c(C(=O)OCC2CCCO2)[nH]c2c1C(=O)CC(c1ccc(N(C)C)cc1)C2 (stereo not drawn) was read as sdo1 growth 0.2, BB579 growth dn -8, Yeast lifespan up -15 and Measles CPE 32.
CCc1ccc2[nH]c(=O)c(CN(Cc3ccco3)S(=O)(=O)c3ccc4c(c3)OCCO4)cc2c1 was read as sdo1 growth -0.7, sEH activator 39*, BB579 growth dn -56, Yeast lifespan up -6, sEH inh -42 and Measles CPE 4.
Screening CC(C)(C)c1ccc(C(=O)c2c[nH]c(C(=O)NCc3ccco3)c2)cc1 returned sdo1 growth -0.38, sEH activator -7, BB579 growth dn -15, Yeast lifespan up -12, sEH inh 8 and Measles CPE 6.
Oc1ccccc1NCC(O)Cn1ccc2ccccc21 (stereo not drawn) was read as sdo1 growth -1.1, sEH activator -7, BB579 growth dn 50*, Yeast lifespan up 5, sEH inh 7 and Measles CPE 14.
For Cc1c(C)c2cc(Cl)c(O)c(CN3CCN(C)CC3)c2oc1=O the results were sdo1 growth 0.27, sEH activator 9, BB579 growth dn -16, Yeast lifespan up -7, sEH inh -7 and Measles CPE 10.
O=C(Cn1cc(S(=O)(=O)Cc2ccccc2)c2ccccc21)Nc1ccccc1 was read as sdo1 growth 0.3, BB579 growth dn -27, Yeast lifespan up 8 and Measles CPE 3.
Cc1cc(OCc2ccc(F)cc2)nc(-c2ccccc2O)n1 was read as sdo1 growth -0.55, sEH activator 3, BB579 growth dn -5, Yeast lifespan up -3, sEH inh -1 and Measles CPE 33*.
For O=C(CSc1nnc(SCc2cccc3ccccc23)s1)N/N=C/C=C/c1ccccc1[N+](=O)[O-] the results were sdo1 growth -0.33, BB579 growth dn -36, Yeast lifespan up 5 and Measles CPE 2.
`CC(C)(C)c1cc(CCC(=O)NNC(=S)NC(=O)c2ccccc2)cc(C(C)(C)C)c1O` gave sdo1 growth 0.26, BB579 growth dn 23, Yeast lifespan up 6 and Measles CPE 2.
`COc1ccc(C2(C(=O)NCc3ccco3)CCCC2)cc1OC` gave sdo1 growth 0.2, sEH activator 12, BB579 growth dn -11, Yeast lifespan up -13, sEH inh -12 and Measles CPE 53*.
`CC(C)COC(=O)c1ccc2c(c1O)C(=O)c1ccccc1C2=O` gave sdo1 growth -1.9, sEH activator -11, BB579 growth dn -26, Yeast lifespan up -8, sEH inh 8 and Measles CPE 8.
For O=C(NC1CCCCCCC1)C1CCN(S(=O)(=O)N2CCC3(CC2)OCCO3)CC1 the results were sdo1 growth 0.62, sEH activator -88, BB579 growth dn -17, Yeast lifespan up -19, sEH inh 88* and Measles CPE 4.
CC1=NCC(C)c2c1[nH]c1ccccc21 (stereo not drawn) was read as sdo1 growth 0.78, sEH activator -6, BB579 growth dn -70, Yeast lifespan up -11, sEH inh 7 and Measles CPE 3.
`CCCCSc1ccc2nc(-c3ccc(C#N)cc3)cn2c1` gave sdo1 growth -1.1, sEH activator 5, BB579 growth dn -17, Yeast lifespan up -9, sEH inh -5 and Measles CPE 43*.
`Cc1c(C(=O)Nc2ccccc2-c2ccccc2)cccc1[N+](=O)[O-]` gave sdo1 growth -1, sEH activator 2, BB579 growth dn -27, Yeast lifespan up -17, sEH inh -4 and Measles CPE 5.
COc1cc(OC)cc(-c2nc3ccccc3c(=O)n2OC(=O)c2ccccc2C)c1 was read as sdo1 growth 0.09, BB579 growth dn -12, Yeast lifespan up 61* and Measles CPE 2.

Bioassay records as filed in PubChem.
